Assays:
[1] = tested on: MCF7; assay: Cell cycle arrest in human MCF7 cells assessed as G1 accumulation at 1 uM incubated for 24 hrs by propidium iodide based flow cytometry (reference value: 49.6 to 55.1 %); assay type: functional
[2] = tested on: MCF7; assay: Induction of apoptosis in human MCF7 cells assessed as viable cells at 1 uM incubated for 24 hrs by annexin V FITC and propidium iodide staining based flow cytometry (reference value: 76 to 95.9 %); assay type: functional; settings: MCF7, 24 h, read-out: Activity
[3] = tested on: MCF7; assay: Induction of apoptosis in human MCF7 cells assessed as early apoptotic cells at 1 uM incubated for 24 hrs by annexin V FITC and propidium iodide staining based flow cytometry (reference value: 0 to 9 %); assay type: functional
[4] = Selectivity index, ratio of IC50 for cytotoxicity against human MRC5 cells to IC50 for antiproliferative activity against human MCF7 cells; settings: MRC5 cells versus MCF7 cells
[5] = tested on: MCF7; assay: Induction of apoptosis in human MCF7 cells assessed as necrotic cells at 10 uM incubated for 24 hrs by annexin V FITC and propidium iodide staining based flow cytometry (reference value: 4.1 to […]); assay type: functional
[6] = tested on: MCF7; assay: Induction of apoptosis in human MCF7 cells assessed as early apoptotic cells at 10 uM incubated for 24 hrs by annexin V FITC and propidium iodide staining based flow cytometry (reference value: 0 to 9 %); assay type: functional
[7] = tested on: MCF7; assay: Cell cycle arrest in human MCF7 cells assessed as S phase accumulation at 1 uM incubated for 24 hrs by propidium iodide based flow cytometry (reference value: 17.3 to 28.5 %); assay type: functional
[8] = tested on: MCF7; assay: Cell cycle arrest in human MCF7 cells assessed as S phase accumulation at 10 uM incubated for 24 hrs by propidium iodide based flow cytometry (reference value: 17.3 to 28.5 %); assay type: functional
[9] = tested on: MCF7; assay: Induction of apoptosis in human MCF7 cells assessed as early apoptotic cells at 5 uM incubated for 24 hrs by annexin V FITC and propidium iodide staining based flow cytometry (reference value: 0 to 9 %); assay type: functional
[10] = tested on: MCF7; assay: Cell cycle arrest in human MCF7 cells assessed as subG1 accumulation at 5 uM incubated for 24 hrs by propidium iodide based flow cytometry (reference value: 0.6 to 3 %); assay type: functional
[11] = tested on: MCF7; assay: Induction of apoptosis in human MCF7 cells assessed as late apoptotic cells at 1 uM incubated for 24 hrs by annexin V FITC and propidium iodide staining based flow cytometry (reference value: 0 to 2.5 %); assay type: functional
[12] = tested on: MCF7; assay: Induction of apoptosis in human MCF7 cells assessed as necrotic cells at 1 uM incubated for 24 hrs by annexin V FITC and propidium iodide staining based flow cytometry (reference value: 4.1 to […]); assay type: functional
[13] = tested on: MCF7; assay: Cell cycle arrest in human MCF7 cells assessed as G2/M phase accumulation at 10 uM incubated for 24 hrs by propidium iodide based flow cytometry (reference value: 17.2 to 26.8 %); assay type: functional
[14] = tested on: MCF7; assay: Induction of apoptosis in human MCF7 cells incubated for 24 hrs by annexin V FITC and propidium iodide staining based flow cytometry; assay type: functional, cell-based
[15] = tested on: MCF7; assay: Cell cycle arrest in human MCF7 cells assessed as G2/M phase accumulation at 5 uM incubated for 24 hrs by propidium iodide based flow cytometry (reference value: 17.2 to 26.8 %); assay type: functional
[16] = tested on: MCF7; assay: Cell cycle arrest in human MCF7 cells assessed as G1 accumulation at 10 uM incubated for 24 hrs by propidium iodide based flow cytometry (reference value: 49.6 to 55.1 %); assay type: functional
[17] = tested on: MCF7; assay: Induction of apoptosis in human MCF7 cells assessed as viable cells at 10 uM incubated for 24 hrs by annexin V FITC and propidium iodide staining based flow cytometry (reference value: 76 to 95.9 %); assay type: functional; settings: MCF7, 24 h, read-out: Activity
[18] = tested on: MCF7; assay: Induction of apoptosis in human MCF7 cells assessed as necrotic cells at 5 uM incubated for 24 hrs by annexin V FITC and propidium iodide staining based flow cytometry (reference value: 4.1 to […]); assay type: functional
[19] = tested on: MCF7; assay: Induction of apoptosis in human MCF7 cells assessed as late apoptotic cells at 5 uM incubated for 24 hrs by annexin V FITC and propidium iodide staining based flow cytometry (reference value: 0 to 2.5 %); assay type: functional
[20] = tested on: Rattus norvegicus; assay: Antiinflammatory activity against albino rats assessed as inhibition of carrageenan-induced paw edema at 0.5 mmol, po measured after 2 hrs relative to control; assay type: functional
Summary of the method: (§1)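 Carrageenan rat paw edema (Winter method) in male and female adult albino rats (100-140 g). […] Swelling inhibition expressed as % of control at 2-4 h after carrageenan injection.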

[21] = Selectivity index, ratio of IC50 for cytotoxicity against human MRC5 cells to IC50 for antiproliferative activity against human HT-29 cells; settings: MRC5 cells versus HT-29 cells
[22] = tested on: Rattus norvegicus; assay: Antiinflammatory activity against albino rats assessed as inhibition of carrageenan-induced paw edema at 0.5 mmol, po measured after 4 hrs relative to control; assay type: functional; summary of the method: as §1
[23] = tested on: MCF7; assay: Antiproliferative activity against human MCF7 cells assessed as cell viability at 5 uM incubated for 48 hrs by MTT assay (reference value: 100 %); assay type: functional; settings: MCF7, 48 h, read-out: Activity
Summary of the method: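 Preliminary single-dose screen by MTT assay. MCF-7 cells grown in DMEM/10% FBS were exposed to 5 μM compound for 48 h, and growth% was determined. Values are mean ± S.D., n = 6.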

SMILES | Activity [1] [%] | viability at 1 µM [2] [%] | Activity [3] [%] | selectivity ratio [4] | Activity [5] [%] | Activity [6] [%] | Activity [7] [%] | Activity [8] [%] | Activity [9] [%] | Activity [10] [%] | Activity [11] [%] | Activity [12] [%] | Activity [13] [%] | Activity [15] [%] | Activity [16] [%] | viability at 10 µM [17] [%] | Activity [18] [%] | Activity [19] [%] | further results
CCC1SCC(=O)N1c1c(C#N)c2n(c1C(=O)Nc1ccccc1)CCC2 (stereo unspecified) | 56.4 | 80.1 | 11.5 | 3 to 15 | 3.7 | 19.5 | 20.6 | 14.2 | 14.3 | 2.4 | 7.5 | 1 | 14.1 | 15.8 | 59.1 | 66.6 | 0.9 | 6.9 | Activity [14]: Dose-dependent effect
CC(C)C/C=N/c1c(C#N)c2n(c1C(=O)Nc1ccc(Br)cc1)CCC2 | 30.8 | 55.4 | 13.3 | 39 to 258 | 14.7 | 15.6 | 55.6 | 55.2 | 16.5 | 0.9 | 10.5 | 20.8 | 15.1 | 14.4 | 29.6 | 57.6 | 13.4 | 11.2 | inhibition (INH) [20]: 18.13%; selectivity ratio [21]: 39 to 258; inhibition (INH) [22]: 30.82%; viability at 5 µM [23]: 56%
